Data from ChEMBL document CHEMBL3232744, “Design, synthesis, acetylcholinesterase inhibition and larvicidal activity of girgensohnine analogs on Aedes aegypti, vector of dengue fever” (Eur J Med Chem, 2014).
Values after ≈ are worked out from the molar mass of the structure shown. Active and inactive are the calls of the source. No cut-off for these calls is given here.

Assays:
[1] = Dissociation constant, pKa of the compound; assay type: physicochemical
Acetylcholinesterase = Acetylcholinesterase (Homo sapiens, UniProt P22303); assay: Inhibition of AChE (unknown origin) by Ellman colorimetric method
Aedes aegypti [2] = assay: Insecticidal activity against third-instar larvae of Aedes aegypti assessed as mortality at 140 ppm after 24 to 48 hrs; assay type: functional, organism-based
Outline: (§1)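 Diagnostic screen with third-instar larvae. Five larvae per pot, four replicates per concentration. Compounds tested at 300, 270, 180, 140, 70, 60, 45 and 25 ppm. Control pots held 1% DMSO only. Mortality was scored at 24 and 48 h. Larvae that could not reach the water surface when touched were counted as dead.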

Aedes aegypti [3] = assay: Insecticidal activity against third-instar larvae of Aedes aegypti assessed as mortality at 300 ppm after 24 to 48 hrs; assay type: functional, organism-based; outline: as §1
Aedes aegypti [4] = assay: Insecticidal activity against third-instar larvae of Aedes aegypti assessed as mortality at 180 ppm after 24 to 48 hrs; assay type: functional, organism-based; outline: as §1
Aedes aegypti [5] = assay: Insecticidal activity against third-instar larvae of Aedes aegypti assessed as mortality after 24 hrs; assay type: functional
Outline: (§2)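 In a second bioassay, third-instar larvae were exposed to 150, 130, 100, 85 and 55 ppm, with a 1% DMSO control. Five larvae per pot, four replicates. Death was scored as failure to reach the water surface when touched, at 24 h or 48 h. LC50 and LC99 with confidence intervals came from probit analysis.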

Aedes aegypti [6] = assay: Insecticidal activity against third-instar larvae of Aedes aegypti assessed as mortality after 48 hrs; assay type: functional; outline: as §2
Aedes aegypti [7] = assay: Insecticidal activity against third-instar larvae of Aedes aegypti assessed as mortality at 60 ppm after 24 to 48 hrs; assay type: functional, organism-based; outline: as §1
Aedes aegypti [8] = assay: Insecticidal activity against third-instar larvae of Aedes aegypti assessed as mortality at 25 ppm after 24 to 48 hrs; assay type: functional, organism-based; outline: as §1
Aedes aegypti [9] = assay: Insecticidal activity against third-instar larvae of Aedes aegypti assessed as mortality at 270 ppm after 24 to 48 hrs; assay type: functional, organism-based; outline: as §1
Aedes aegypti [10] = assay: Insecticidal activity against third-instar larvae of Aedes aegypti assessed as mortality at 70 ppm after 24 to 48 hrs; assay type: functional, organism-based; outline: as §1
Aedes aegypti [11] = assay: Insecticidal activity against third-instar larvae of Aedes aegypti assessed as mortality at 45 ppm after 24 to 48 hrs; assay type: functional, organism-based; outline: as §1
Aedes aegypti [12] = assay: Insecticidal activity against third-instar larvae of Aedes aegypti assessed as mortality; assay type: functional
Outline: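 Third-instar larvae exposed in a diagnostic screen to 1000, 300, 270, 180, 140, 70, 60, 45 and 25 ppm. Five larvae per pot, four replicates per concentration, 1% DMSO-only control. Mortality scored at 24 and 48 h; larvae unable to reach the water surface when touched were counted dead.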

Acetylcholinesterase, sequence (P22303 whole entry): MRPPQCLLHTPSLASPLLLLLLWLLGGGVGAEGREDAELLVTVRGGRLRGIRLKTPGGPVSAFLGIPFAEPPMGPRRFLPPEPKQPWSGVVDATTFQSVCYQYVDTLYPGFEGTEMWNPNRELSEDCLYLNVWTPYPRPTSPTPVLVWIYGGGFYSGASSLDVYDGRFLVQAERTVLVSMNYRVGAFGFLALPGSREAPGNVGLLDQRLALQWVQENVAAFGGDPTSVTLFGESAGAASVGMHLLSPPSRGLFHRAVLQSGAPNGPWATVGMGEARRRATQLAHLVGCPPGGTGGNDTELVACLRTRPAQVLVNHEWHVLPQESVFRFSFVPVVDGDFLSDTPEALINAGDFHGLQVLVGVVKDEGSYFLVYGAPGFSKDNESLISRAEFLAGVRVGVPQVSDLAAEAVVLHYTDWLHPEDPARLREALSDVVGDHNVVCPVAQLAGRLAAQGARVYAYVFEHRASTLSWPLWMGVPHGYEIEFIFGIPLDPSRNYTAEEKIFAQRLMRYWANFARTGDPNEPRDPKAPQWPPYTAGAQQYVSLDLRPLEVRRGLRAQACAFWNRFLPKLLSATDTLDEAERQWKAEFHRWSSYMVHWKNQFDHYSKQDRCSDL

Compound | pKa [1] | IC50 (Acetylcholinesterase) [µM] | other results
COc1cc(C(C#N)N2CCN(C)CC2)cc(OC)c1OC (racemic) | 7.6 | 406 | 
N#CC(c1ccc2c(c1)OCO2)N1CCOCC1 (racemic) | 2.2 | 58 | Activity (Aedes aegypti [2]): Active
COc1cc(C(C#N)N2CCOCC2)cc(OC)c1OC (racemic) | 2.1 | 389 | 
CN1CCN(C(C#N)c2ccc3c(c2)OCO3)CC1 (racemic) | 7.6 | 275 | 
N#CC(c1ccc(O)cc1)N1CCOCC1 (racemic) | 2.4 |  | 
COc1ccc(C(C#N)N2CCCCC2)cc1OC (racemic) | 4 | 45 | Activity (Aedes aegypti [3]): Active; Activity (Aedes aegypti [4]): Active; LC99 (Aedes aegypti [5]): 147.54 ppm; LC50 (Aedes aegypti [5]; Aedes aegypti, 24 h): 88.1 µg/mL (≈ 338 µM); LC99 (Aedes aegypti [6]): 155.57 ppm; LC50 (Aedes aegypti [6]; Aedes aegypti, 48 h): 87.5 µg/mL (≈ 336 µM)
N#CC(c1ccc(O)cc1)N1CCCCC1 (racemic) | 4.2 | 93 | 
COc1cc(C(C#N)N2CCCCC2)ccc1O (racemic) | 4.1 | 448 | 
COc1cc(C(C#N)N2CCOCC2)ccc1O (racemic) | 2.3 | 409 | 
COc1ccc(C(C#N)N2CCN(C)CC2)cc1OC (racemic) | 7.6 | 379 | 
COc1ccc(C(C#N)N2CCCC2)cc1OC (racemic) | 4.3 | 42 | Activity (Aedes aegypti [4]): Active; Activity (Aedes aegypti [2]): Active; Activity (Aedes aegypti [7]): Active; Activity (Aedes aegypti [8]): Active
COc1ccc(C(C#N)N2CCOCC2)cc1OC (racemic) | 2.2 | 54 | Activity (Aedes aegypti [2]): Active
N#CC(c1ccc2c(c1)OCO2)N1CCCCC1 (racemic) | 4 | 61.4 | Activity (Aedes aegypti [9]): Active; Activity (Aedes aegypti [4]): Active; Activity (Aedes aegypti [2]): Active; Activity (Aedes aegypti [10]): Active; Activity (Aedes aegypti [11]): Active; Activity (Aedes aegypti [8]): Active
N#CC(c1ccc2c(c1)OCO2)N1CCCC1 (racemic) | 4.3 | 51 | Activity (Aedes aegypti [9]): Active; Activity (Aedes aegypti [4]): Active; Activity (Aedes aegypti [2]): Active
COc1cc(C(C#N)N2CCCCC2)cc(OC)c1OC (racemic) | 3.9 | 381 | 
COc1cc(C(C#N)N2CCCC2)cc(OC)c1OC (racemic) | 4.2 | 321 | 
COc1ccc(C(C#N)N2CCCCC2)cc1O (racemic) | 4 | 478 | 
COc1ccc(C(C#N)N2CCCC2)cc1O (racemic) | 4.3 | 394 | 
COc1ccc(C(C#N)N2CCOCC2)cc1O (racemic) | 2.2 | 363 | 
COc1ccc(C(C#N)N2CCN(C)CC2)cc1O (racemic) | 7.7 | 350 | 
COc1cc(C(C#N)N2CCCC2)ccc1O (racemic) | 4.4 | 358 | 
COc1cc(C(C#N)N2CCN(C)CC2)ccc1O (racemic) | 7.7 | 340 | 
N#CC(c1ccc(O)cc1)N1CCCC1 (racemic) | 4.5 |  | 
CN1CCN(C(C#N)c2ccc(O)cc2)CC1 (racemic) | 7.7 |  | 
CCOP(=S)(OCC)Oc1cc(C)nc(C(C)C)n1 [DIMPYLATE] |  | 1.9 | 
COP(=S)(OC)Oc1ccc(Sc2ccc(OP(=S)(OC)OC)cc2)cc1 [TEMEFOS] |  |  | LC50 (Aedes aegypti [12]): 0.006 µg/mL (≈ 0.0129 µM)
